Reference: ChEMBL document CHEMBL4184319, “Fluorescent-Labeled Selective Adenosine A2B Receptor Antagonist Enables Competition Binding Assay by Flow Cytometry” (J Med Chem, 2018)

Key:
Adenosine receptor A1 [1] = target: T1, Adenosine receptor A1 (Homo sapiens, UniProt P30542); assay: Displacement of [3H]DPCPX from recombinant human adenosine A1 receptor expressed in CHO cell membranes after 60 mins by scintillation counting method
T1 sequence (P30542 whole entry): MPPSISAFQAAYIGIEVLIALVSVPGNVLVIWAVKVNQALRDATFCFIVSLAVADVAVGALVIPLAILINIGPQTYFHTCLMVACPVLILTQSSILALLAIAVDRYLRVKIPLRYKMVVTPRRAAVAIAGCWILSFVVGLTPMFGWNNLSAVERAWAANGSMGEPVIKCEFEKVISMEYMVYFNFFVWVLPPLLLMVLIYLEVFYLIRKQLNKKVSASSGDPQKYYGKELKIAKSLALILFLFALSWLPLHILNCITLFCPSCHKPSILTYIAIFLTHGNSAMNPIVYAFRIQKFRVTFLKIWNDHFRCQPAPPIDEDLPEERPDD

[2] = target: T2, Adenosine receptor A1 (Homo sapiens) (UniProt P30542); assay: Antagonist activity at recombinant human adenosine A1 receptor expressed in CHO cell membranes assessed as inhibition of NECA-induced cAMP accumulation; format: functional, cell-based
T2 sequence (whole entry): T1 sequence (P30542 whole entry)

Adenosine receptor A2a [3] = target: Adenosine receptor A2a (Rattus norvegicus, UniProt P30543); assay: Displacement of [3H]MSX-2 from adenosine A2A receptor in rat brain striatal membranes after 30 mins by liquid scintillation counting method; format: cell membranes, Striatum, Membrane
Chain of Adenosine receptor A2a (Rattus norvegicus, UniProt P30543) (P30543 whole entry): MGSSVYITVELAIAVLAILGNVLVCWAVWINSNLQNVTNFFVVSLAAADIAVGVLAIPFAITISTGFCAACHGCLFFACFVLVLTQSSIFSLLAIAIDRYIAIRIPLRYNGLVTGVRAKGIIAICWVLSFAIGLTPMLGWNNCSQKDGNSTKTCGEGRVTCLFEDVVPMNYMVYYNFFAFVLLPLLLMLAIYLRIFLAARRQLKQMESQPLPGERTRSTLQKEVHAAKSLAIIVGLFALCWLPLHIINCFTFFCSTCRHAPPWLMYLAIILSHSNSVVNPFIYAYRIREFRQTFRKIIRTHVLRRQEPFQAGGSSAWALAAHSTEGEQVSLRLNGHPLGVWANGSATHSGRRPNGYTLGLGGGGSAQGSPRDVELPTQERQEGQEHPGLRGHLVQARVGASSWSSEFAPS
Method in brief: (§1)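 [³H]MSX-2 (1 nM) used with rat striatal or human A2A-HEK membranes, 30 min at rt. Membranes pre-incubated 10-15 min with ADA 0.12 IU/mL. DMSO 2.5 % final. GF/B filtration, then scintillation counting. Curves used 6-7 concentrations over 3 log units. At least three experiments, in duplicate (human) or triplicate (rat).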

Adenosine receptor A3 [4] = target: T3, Adenosine receptor A3 (Homo sapiens, UniProt P0DMS8); assay: Displacement of [3H]PSB-11 from recombinant human adenosine A3 receptor expressed in CHO cell membranes after 45 mins by liquid scintillation counting method
T3 sequence (P0DMS8 whole entry): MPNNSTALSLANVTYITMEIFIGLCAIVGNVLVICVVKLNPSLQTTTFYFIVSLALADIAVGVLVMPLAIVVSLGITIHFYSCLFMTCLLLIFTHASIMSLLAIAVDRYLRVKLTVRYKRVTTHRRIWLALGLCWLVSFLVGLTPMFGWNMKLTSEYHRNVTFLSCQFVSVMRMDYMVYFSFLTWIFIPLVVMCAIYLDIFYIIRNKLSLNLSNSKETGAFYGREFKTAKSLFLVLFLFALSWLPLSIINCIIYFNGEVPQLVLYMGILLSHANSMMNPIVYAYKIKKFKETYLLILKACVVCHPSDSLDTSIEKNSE
Method in brief: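 Human A3-CHO membranes incubated with [³H]PSB-11 (1 nM) for 45 min at rt, after 10-15 min pre-incubation with ADA 0.12 IU/mL. Nonspecific binding defined with 100 µM R-PIA. DMSO 2.5 % final. GF/B filtration, then scintillation counting. Curves used 6-7 concentrations over 3 log units. At least three experiments in duplicate.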

Adenosine receptor A1 [5] = target: T4, Adenosine receptor A1 (Rattus norvegicus, UniProt P25099); assay: Displacement of [3H]CCPA from adenosine A1 receptor in rat brain cortical membranes after 90 mins by liquid scintillation counting method; format: cell membranes
T4 sequence (P25099 whole entry): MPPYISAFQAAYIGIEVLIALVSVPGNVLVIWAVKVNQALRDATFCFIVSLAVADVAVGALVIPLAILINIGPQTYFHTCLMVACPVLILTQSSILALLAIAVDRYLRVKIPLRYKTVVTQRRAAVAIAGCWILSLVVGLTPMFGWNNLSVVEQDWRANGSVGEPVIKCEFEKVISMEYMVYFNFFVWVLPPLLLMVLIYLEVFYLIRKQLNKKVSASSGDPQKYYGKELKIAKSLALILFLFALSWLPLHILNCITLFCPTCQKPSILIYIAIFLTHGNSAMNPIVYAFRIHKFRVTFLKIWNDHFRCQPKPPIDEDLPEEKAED
Method in brief: (§2)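 [³H]CCPA (1 nM) used with rat brain cortical or human A1-CHO membranes, 90 min at rt. Membranes pre-incubated 10-15 min with ADA 0.12 IU/mL. Nonspecific binding defined with 10 µM CADO. Compounds dissolved in DMSO, 2.5 % final. Filtration on GF/B filters with ice-cold Tris-HCl washes, then scintillation counting. Curves used 6-7 concentrations spanning 3 log units. At least three experiments, in duplicate (human) or triplicate (rat).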

Adenosine receptor A2b = target: T5, Adenosine receptor A2b (Homo sapiens, UniProt P29275); assay: Displacement of [3H]PSB-603 from recombinant human adenosine A2B receptor expressed in CHO cell membranes after 75 mins by liquid scintillation counting method
T5 sequence (P29275 whole entry): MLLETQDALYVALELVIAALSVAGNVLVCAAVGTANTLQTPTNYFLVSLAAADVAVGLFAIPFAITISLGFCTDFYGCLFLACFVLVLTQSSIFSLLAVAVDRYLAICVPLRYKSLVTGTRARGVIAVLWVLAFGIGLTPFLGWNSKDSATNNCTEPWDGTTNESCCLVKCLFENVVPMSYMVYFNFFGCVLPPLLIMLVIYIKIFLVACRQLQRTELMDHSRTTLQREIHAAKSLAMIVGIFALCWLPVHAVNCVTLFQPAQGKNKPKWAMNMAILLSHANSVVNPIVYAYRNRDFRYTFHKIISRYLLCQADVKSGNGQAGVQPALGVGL
Method in brief: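 [³H]PSB-603 (0.3 nM) used with CHO membranes expressing human, mouse or rat A2BAR, 75 min at rt. Membranes pre-incubated 10-15 min with ADA 0.12 IU/mL. Nonspecific binding defined with 10 µM DPCPX. DMSO 2.5 % final. Filtration on GF/B with ice-cold 50 mM Tris-HCl pH 7.4 containing 0.1 % BSA, then scintillation counting. Curves used 6-7 concentrations over 3 log units. At least three experiments.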

[6] = Selectivity ratio of Ki for adenosine A2A receptor in rat brain striatal membranes to Ki for recombinant human adenosine A2B receptor expressed in CHO cell membranes; format: cell-based
Adenosine receptor A1 [7] = target: T4, Adenosine receptor A1; assay: Displacement of [3H]-ADAC from adenosine A1 receptor in rat cerebral cortex membranes after 120 mins by filter binding method; format: cell membranes, Membrane
Homo sapiens = organism: Homo sapiens; assay: Selectivity ratio of Ki for recombinant human adenosine A2A receptor expressed in HEK cell membranes to Ki for recombinant human adenosine A2B receptor expressed in CHO cell membranes; format: cell-based
Adenosine receptor A1 [8] = target: T1, Adenosine receptor A1; assay: Displacement of [3H]CCPA from recombinant human adenosine A1 receptor expressed in CHO cell membranes after 90 mins by liquid scintillation counting method; method in brief: as §2
Adenosine receptor A2a [9] = target: Adenosine receptor A2a (Homo sapiens, UniProt P29274); assay: Displacement of [3H]MSX-2 from recombinant human adenosine A2A receptor expressed in HEK cell membranes after 30 mins by liquid scintillation counting method
Chain of Adenosine receptor A2a (Homo sapiens, UniProt P29274) (P29274 whole entry): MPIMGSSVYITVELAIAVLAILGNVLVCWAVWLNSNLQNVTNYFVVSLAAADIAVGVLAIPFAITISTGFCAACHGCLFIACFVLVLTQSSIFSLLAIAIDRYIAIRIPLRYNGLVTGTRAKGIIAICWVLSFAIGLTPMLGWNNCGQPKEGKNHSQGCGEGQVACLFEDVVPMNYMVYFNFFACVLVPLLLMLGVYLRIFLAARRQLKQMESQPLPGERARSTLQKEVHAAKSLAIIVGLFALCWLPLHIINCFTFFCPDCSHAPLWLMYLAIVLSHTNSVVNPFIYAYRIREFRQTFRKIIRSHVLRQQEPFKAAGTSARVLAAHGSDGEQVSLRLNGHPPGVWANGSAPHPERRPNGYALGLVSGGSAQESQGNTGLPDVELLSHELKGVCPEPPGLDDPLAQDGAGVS
Method in brief: as §1, with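 “IU/mL. Nonspecific binding defined with 10 µM CGS15943.” for “IU/mL.”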

Adenosine receptor A3 [10] = target: T6, Adenosine receptor A3 (Rattus norvegicus, UniProt P28647); assay: Displacement of [3H]-(R)-PIA from adenosine A3 receptor in rat testis membranes; format: cell membranes, Membrane
T6 sequence (P28647 whole entry): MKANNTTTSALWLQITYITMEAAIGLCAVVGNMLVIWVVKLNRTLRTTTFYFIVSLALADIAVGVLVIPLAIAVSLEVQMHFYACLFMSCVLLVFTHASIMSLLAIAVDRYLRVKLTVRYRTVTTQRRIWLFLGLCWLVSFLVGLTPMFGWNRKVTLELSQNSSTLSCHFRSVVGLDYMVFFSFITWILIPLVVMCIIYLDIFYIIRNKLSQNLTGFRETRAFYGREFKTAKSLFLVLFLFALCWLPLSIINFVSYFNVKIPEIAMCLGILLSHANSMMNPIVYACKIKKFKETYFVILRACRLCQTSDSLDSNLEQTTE

[11] = target: Adenosine receptor A1 (Rattus norvegicus) (UniProt P25099); assay: Displacement of [3H]-CHA from adenosine A1 receptor in rat striatal membranes
Adenosine receptor A1 [12] = target: T4, Adenosine receptor A1; assay: Displacement of [3H]-CHA from adenosine A1 receptor in rat cortical membranes; format: cell membranes

Ki (Adenosine receptor A2a [3]) [nM] | Ki (Adenosine receptor A3 [4]) [nM] | Ki (Adenosine receptor A1 [5]) [nM] | Ki (Adenosine receptor A2b) [nM] | Structure (SMILES) | Ratio Ki [6] | also measured
– | – | – | – | CCCn1c(=O)c2[nH]c(-c3ccc(OCC(=O)NCCNC(=O)CCCCCNC(=O)COc4ccc(/C=C/C5=[N+]6C(=Cc7ccc(-c8cccs8)n7[B-]6(F)F)C=C5)cc4)cc3)nc2n(CCC)c1=O | – | Kd (Adenosine receptor A1 [1]): 151 nM; Kb [2]: 209 nM
1570 | 719 | 178 | 24.4 | CCCn1c(=O)[nH]c2nc(-c3ccc(OCC(=O)NCCCCC4=C5C(C)=CC(C)=[N+]5[B-](F)(F)n5c(C)cc(C)c54)cc3)[nH]c2c1=O | 64 | –
– | – | – | – | O=C(Cc1ccc(NC(=O)Cc2ccc(Nc3ncnc4c3ncn4[C@@H]3O[C@H](CO)[C@@H](O)[C@H]3O)cc2)cc1)NCCNc1ccc([N+](=O)[O-])c2nonc12 | – | Ki (Adenosine receptor A1 [7]): 4.3 nM
2150 | 904 | 168 | 11.6 | CCCn1c(=O)[nH]c2nc(-c3ccc(OCC(=O)NCCCC4=C5C(C)=CC(C)=[N+]5[B-](F)(F)n5c(C)cc(C)c54)cc3)[nH]c2c1=O | > 150 | –
477 | 4550 | 77.9 | 5.9 | CCCn1c(=O)[nH]c2nc(-c3ccc(OCC(=O)NCCCCCC4=C5C(C)=CC(C)=[N+]5[B-](F)(F)n5c(C)cc(C)c54)cc3)[nH]c2c1=O | 81 | Ratio Ki (Homo sapiens): 9.9; Ki (Adenosine receptor A1 [8]): 714 nM; Ki (Adenosine receptor A2a [9]): 58.7 nM
– | – | – | – | O=C(Cc1ccc(NC(=O)Cc2ccc(Nc3ncnc4c3ncn4[C@@H]3O[C@H](CO)[C@@H](O)[C@H]3O)cc2)cc1)NCCNC(=S)Nc1ccc(-c2c3ccc(=O)cc-3oc3cc(O)ccc23)c(C(=O)O)c1 | – | Ki (Adenosine receptor A1 [7]): 7.1 nM
– | – | – | – | CCNC(=O)[C@H]1O[C@@H](n2cnc3c(NCCCCCCNS(=O)(=O)c4cccc5c(N(C)C)cccc45)ncnc32)[C@H](O)[C@@H]1O | – | Ki (Adenosine receptor A3 [10]): 3600 nM; Ki [11]: 4600 nM; Ki (Adenosine receptor A1 [12]): 27 nM
